The record followed here is ChEMBL document CHEMBL4130487, “A pentanoic acid derivative targeting matrix metalloproteinase-2 (MMP-2) induces apoptosis in a chronic myeloid leukemia cell line” (Eur J Med Chem, 2017).

The test system of experiment [1] is K562. The experiment is described as follows: Induction of apoptosis in human K562 cells assessed as DNA nick generation after 48 hrs by DAPI staining based fluorescence microscopic method.
Experiment [2] deals with K562. The experiment is described as follows: Anti-invasive activity against human K562 cells after 24 hrs by CyQuantGR dye based fluorimetric QCM EC matrix assay. The format is functional, cell-based. In a few lines:
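K562 cells (1X10^6 cells/ml) starved overnight in FBS-free medium, then placed in inserts in FBS-free medium with 5% BSA, with 5% FBS medium below as chemoattractant. Treated at 2.5, 5 and 10 μM in triplicate for 24 h alongside an untreated control. Invaded cells were detached, stained with CyQuantGR and read by fluorescence (ex 480/em 520 nm). Results given as % of control, mean ± SD.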

Experiment [3] concerns K562. The experiment is described as follows: Cell cycle arrest in human K562 cells assessed as accumulation at G2/M-phase at 10 uM after 24 hrs by propidium iodide staining based flow cytometry (reference value: 35.3%). On the technique in general: A flow cytometer gives signals particle by particle.
In experiment [4] the test system is K562. Briefly: Downregulation of MMP2 protein expression in human K562 cells assessed as MMP2 positive population at 5 uM after 48 hrs by FITC staining based flow cytometry (reference value: 98.4%).

The source made the active and inactive calls. The calls are words filed in the database; no cut-off is given here.

With `CCCCCNC(=O)CC[C@H](NS(=O)(=O)c1ccc([N+](=O)[O-])cc1)C(=O)O`, the outcome with K562 [1] was Active. Besides, the Activity result with K562 [2] was “Dose-dependent effect”; in the experiment with K562 [3], 23.1%; in the experiment on K562 [4] it was 18.9%.
